Measured values: PMC2910123 (Journal of inorganic biochemistry, 2010)

What was measured:
[1] = system: poly (dG-dC).poly (dG-dC); settings: cited from earlier work
[2] = system: poly (dA-dT).poly (dA-dT); settings: cited from earlier work
CT DNA [3] = experiment: Spectrophotometric; assay type: binding, calf; settings: 25°C, 5mM Tris/HCl, 50 mM NaClO4 buffer, pH=7.39; average of values calculated at 330 and 343 nm
CT DNA [4] = experiment: Fluorimetric; assay type: binding, calf; settings: 25°C, 5mM Tris/HCl, 50 mM NaClO4 buffer, pH=7.39; values calculated at 380 nm
CT DNA [5] = experiment: Thermal denaturation of CT DNA; assay type: binding, calf; settings: 0.5 equivalents of drug, 1h at 25°C, 5 mM Tris/HCl buffer; for ΔTm /1h incubation/25mM NaClO4: pH=7.39, 25mM NaClO4; for ΔTm /1h incubation/50m M NaClO4: pH=7.39, 50 mM NaClO4
SUP-T1 lymphoma cells = experiment: Cytotoxicity assay by flow cytometry; assay type: cell-based, human
[6] = system: Jurkat human T lymphocyte leukemia cells; experiment: Cytotoxicity assay by flow cytometry; assay type: cell-based
pBR322 plasmid DNA = experiment: Electrophoresis Mobility Shift Assay; assay type: binding; settings: pBR322, 20 h at 37°C, molar ratios 0.25 to 1.0 (cisplatin 0.5 eq.)
CT DNA [7] = experiment: Circular dichroism spectroscopy of CT DNA; assay type: binding, calf; settings: incubated at 37°C with increasing drug/DNA ratios
[8] = system: several cancer cell lines; settings: cited from earlier work
Jurkat cells = experiment: Apoptosis assay by two-color flow cytometry; assay type: cell-based, human; settings: 100 µM, 16 h
How it was run: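 Jurkat cells were plated at 100,000 cells/well in RPMI 1640 with antibiotics and 10% heat-inactivated newborn calf serum, then exposed to 100 µM test compound (in 0.9% NaCl or DMSO) for 16 h. Cells were pelleted cold, washed in cold medium then PBS, and stained with Annexin V-FITC plus PI in HEPES binding buffer (pH 7.4, 140 mM NaCl, 2.55 mM CaCl2). Compensation used unstained, single- and double-stained cells.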

[9] = system: dedifferentiated liposarcoma cell line LS141; settings: cited from earlier work
[10] = system: HCT-116 colon cancer cell lines; settings: cited from earlier work

Molecule	Kb1, Absorption Titration (CT DNA [3])	Kb2, Absorption Titration (CT DNA [3])	Kb1, Emission Titration (CT DNA [4]) [M⁻¹]	Kb2, Emission Titration (CT DNA [4]) [M⁻¹]	ΔTm /1h incubation/25mM NaClO4 (CT DNA [5])	ΔTm /1h incubation/50m M NaClO4 (CT DNA [5])	effect on electrophoretic mobility of CCC and OC forms (pBR322 plasmid DNA)	further results
CCN(CC)CCCC(C)Nc1ccnc2cc(Cl)ccc12.O=P(O)(O)O.O=P(O)(O)O (single isomer, unassigned; (-)) [(−)-CQDP]								binding affinity ratio of (−) to (+) enantiomer [1]: 1.29; binding affinity ratio of (−) to (+) enantiomer [2]: 1.28
CCN(CC)CCCC(C)Nc1ccnc2cc(Cl)ccc12 (stereo not shown) [CQDP, chloroquine diphosphate]	1.07 ± 0.05 x 10^7 M^−1	1.23 ± 0.68 x 10^5 M^−1	2.63e+07	438000	+4.9 °C	+3.0 °C	does not cause any significant effect	CC50 (SUP-T1 lymphoma cells; Homo sapiens, SUP-T1, 20 h): 130 µM; CC50 ([6]; Homo sapiens, 20 h): 95 µM; changes in CD spectrum of CT DNA (CT DNA [7]): two new sizable CD bands at 330 and 340 nm
N.N.[Cl][Pt][Cl] [cisplatin]							decrease in mobility of the CCC form and an increase in mobility of the OC form	
Ru(KTZ)2Cl2								IC50 [8]: ~25 µM
[Ru(η^6-p-cymene)(η^6-CQDP)][BF4]2 [Complex 5]	2.10 ± 0.68 x 10^7 M^−1	3.15 ± 0.12 x 10^5 M^−1	1.2e+06	354000	+5.1 °C	+2.8 °C		CC50 (SUP-T1 lymphoma cells; SUP-T1, 20 h of incubation, PI and flow cytometry, average of triplicates): 70 µM; CC50 ([6]; 20 h of incubation, PI and flow cytometry, average of triplicates): 77 µM; mechanism of cell death (apoptosis/necrosis) (Jurkat cells): mainly induce apoptosis; antitumor activity (in words) [9]: active; antitumor activity (in words) [10]: active
